In ChEMBL document CHEMBL1121586, “Synthesis, biological activity, and structure--activity/toxicity relationships of a series of terphenyl analogues of hemicholinium-3 and acetyl-seco-hemicholinium-3. 3” (J Med Chem, 1980):

Columns and labels:
Mus musculus [1] = test: Tested for percentage mortality in charles river CD-1 strain adult male albino mice after introducing antagonist choline at intraperitoneal dosage of 20 mg/kg, 1 min prior to compound; b represents Least toxic; type: functional, organism-based; design: dose 20 mg/kg
Mus musculus [2] = test: Tested for percentage mortality in charles river CD-1 strain adult male albino mice after introducing antagonist neostigmine at intraperitoneal dosage of 0.2 mg/kg, 1 min prior to compound; b represents Least toxic; type: functional, organism-based; design: dose 0.2 mg/kg
Mus musculus [3] = test: Tested for terphenyl analogue in charles river CD-1 strain adult male albino mice after intraperitoneal administration; b represents Least toxic; type: ADME, organism-based; details: in vivo, ip
[4] = Tested for biphenyl analogue in charles river CD-1 strain adult male albino mice after intraperitoneal administration; type: ADME, organism-based; details: CD-1, mouse, in vivo, ip
Mus musculus [5] = test: Tested for percentage mortality in charles river CD-1 strain adult male albino mice after introducing antagonist choline at intraperitoneal dosage of 20 mg/kg, 1 min prior to compound; type: functional; design: concentration or dose not given beside the values; details: ip
Mus musculus [6] = test: Tested for percentage mortality in charles river CD-1 strain adult male albino mice after introducing antagonist neostigmine at intraperitoneal dosage of 0.2 mg/kg, 1 min prior to compound; type: functional; design: concentration or dose not given beside the values; details: ip
[7] = Tested for terphenyl analogue in charles river CD-1 strain adult male albino mice after intraperitoneal administration.; type: ADME, organism-based; details: CD-1, mouse, in vivo, ip
How it was run: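 Adult male albino Charles River CD-1 mice (20-30 g) were dosed ip with a suspension in 0.8% (w/v) sodium carboxymethylcellulose in 0.9% NaCl. The LD50 was estimated by Finney's staircase sampling method, which allows for variation in LD50 with time of day, and is reported with 95% confidence limits.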

[8] = Ratio of terphenyl LD50 doses to biphenyl HC-3 in charles river CD-1 strain adult male albino mice; type: ADME, organism-based; details: CD-1, mouse, in vivo
[9] = Ratio of terphenyl LD50 doses to biphenyl analogues in charles river CD-1 strain adult male albino mice; type: ADME, organism-based; details: CD-1, mouse, in vivo

SMILES	Mortality (Mus musculus [1])	Mortality (Mus musculus [2])	LD95 (Mus musculus [3])	LD50 [4]	mortality (Mus musculus [5])	mortality (Mus musculus [6])	LD50 [7]	selectivity ratio [8]	selectivity ratio [9]
C[N+](C)(CCS)CC(=O)c1ccc(-c2ccc(-c3ccc(C(=O)C[N+](C)(C)CCS)cc3)cc2)cc1.[Br-].[Br-]	Toxic	Toxic	Toxic	29.4 mg/kg	–	–	–	–	–
CCCCC[N+](C)(C)CC(=O)c1ccc(-c2ccc(-c3ccc(C(=O)C[N+](C)(C)CCCCC)cc3)cc2)cc1.[Br-].[Br-]	–	–	–	5.6 mg/kg	80%	100%	5.32 mg/kg	32.8	1.38
CC(=O)SCC[N+](C)(C)CC(=O)c1ccc(-c2ccc(-c3ccc(C(=O)C[N+](C)(C)CCSC(C)=O)cc3)cc2)cc1.[Br-].[Br-]	–	–	–	0.133 mg/kg	60%	80%	3.05 mg/kg	23.5	22.9
CC(=O)CCC[N+](C)(C)CC(=O)c1ccc(-c2ccc(-c3ccc(C(=O)C[N+](C)(C)CCCC(C)=O)cc3)cc2)cc1.[Br-].[Br-]	–	–	–	3.1 mg/kg	–	–	4.27 mg/kg	32.8	1.38
C[N+]1(C)CCOC(O)(c2ccc(-c3ccc(-c4ccc(C5(O)C[N+](C)(C)CCO5)cc4)cc3)cc2)C1.[Br-].[Br-] (stereo not drawn)	–	–	–	0.13 mg/kg	70%	80%	0.107 mg/kg	0.82	0.82
CC(=O)OCC[N+](C)(C)CC(=O)c1ccc(-c2ccc(-c3ccc(C(=O)C[N+](C)(C)CCOC(C)=O)cc3)cc2)cc1.[Br-].[Br-]	–	–	–	0.125 mg/kg	30%	20%	0.333 mg/kg	2.56	2.66
CCOCC[N+](C)(C)CC(=O)c1ccc(-c2ccc(-c3ccc(C(=O)C[N+](C)(C)CCOCC)cc3)cc2)cc1.[Br-].[Br-]	–	–	–	1.84 mg/kg	90%	90%	16.6 mg/kg	127	9.02
